PKA-R1A act = activators of PKA-R1A holoenzyme, primary screen, biochemical, fluorescence polarization, Cy5-IP20, bovine R1A, mouse PKAc; cAMP-dependent protein kinase type I-alpha regulatory subunit (Bos taurus) + …; PKA-R1A dissociation; scaled: DMSO 0%, 113 µM cGMP 100%; activation, % at 11.4 µM; 0.083% of 340,000 active;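 active means percent activation above the mean of all tested compounds plus 3 SD, cut at about 19% in these data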;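 further: higher means more PKAc released from R1A so a rise in polarization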
bovine MsrA act = bovine MsrA enzyme activators, primary screen, biochemical, absorbance, HTS | Methionine sulfoxide reductase A (Bos taurus) | purified bovine MsrA, absorbance read-out | activation, % at 10.6 µM | 0.3% of 360,000 active | AID 602163, 2012; in the data active means activation above about 7.5%;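 further: 0% = vehicle and 100% = reference activator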
VIM-2 inhibitor = VIM-2 metallo-beta-lactamase inhibitors, primary screen, biochemical, epi-absorbance readout, Pseudomonas aeruginosa enzyme | purified VIM-2, nitrocefin hydrolysis, epi-absorbance fluorescence | inhibition, % at 5.6 µM | 0.89% of 290,000 active;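 active means inhibition above the mean of all tested compounds plus 3 SD, cutoff set per screening run, cut at about 7.5% in these data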;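 further: red hydrolysis product quenches plate fluorescence so inhibitors raise well fluorescence; 0% = enzyme with DMSO and 100% = DMSO without enzyme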
IMP-1 inh-1 = IMP-1 metallo-beta-lactamase inhibitors, primary screen, biochemical, epi-absorbance readout, Pseudomonas aeruginosa enzyme | metallo-beta-lactamase IMP-1 (Pseudomonas aeruginosa) | purified IMP-1, nitrocefin hydrolysis, epi-absorbance fluorescence | inhibition, % at 5.6 µM | 0.45% of 290,000 active | AID 1556, 2009;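 active means inhibition above the mean plus 3 SD of all compounds in the same screening run, cut at about 4.5% in these data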;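 further: 0% = IMP-1 with DMSO and 100% = DMSO wells lacking enzyme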
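System: Purified recombinant IMP-1 metallo-beta-lactamase enzyme | Measured by: Fluorescence quenching readout, ex 480/em 530 nm | Replication: Singlicate | Incubation: 15 min preincubation plus 25 min reaction at 25 °C | Evaluation: Percent inhibition from optical density relative to buffer-blank wells | Benchmarks: DMSO with and without IMP-1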
MsrA inh = bovine MsrA enzyme inhibitors, primary screen, biochemical, absorbance, HTS; inhibition, % at 15.5 µM; 0.75% of 360,000 active; purified bovine MsrA, absorbance read-out; AID 651718, 2012; in the data active means inhibition above about 4.5%;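 further: 0% = vehicle wells with enzyme and 100% = reference inhibitor wells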
PKA-R2B activ = activators of PKA-R2B holoenzyme, primary screen, biochemical, fluorescence polarization, Cy5-IP20, human | PKA-R2B holoenzyme dissociation; R2B truncated from residue 108, S112A mutant; 0% DMSO only, 100% 113 µM cGMP | activation, % at 11.4 µM | 0.079% of 340,000 active | AID 504700, 2011;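 active means activation above a cutoff set at the mean over all compounds plus 3 SD, cut at about 18% in these data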;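 further: higher means more holoenzyme dissociation and a rise in polarization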
IMP-1 inh-2 = IMP-1 metallo-beta-lactamase inhibitors, confirmation, selectivity assay for selective VIM-2 inhibitor project, biochemical, epi-absorbance readout, triplicate | shares compounds with VIM-2 inhibitor | inhibition, % at 5.6 µM | purified IMP-1, nitrocefin hydrolysis, epi-absorbance fluorescence | 1,300 tested, under 10 active; call rule not given here;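 further: 0% = enzyme with vehicle and 100% = vehicle without enzyme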
VIM-2 FRET ctr = VIM-2 inhibitors in FRET format, confirmation, artefact control for selective VIM-2 inhibitor project, biochemical, epi-absorbance artifact exclusion. purified VIM-2, CCF2 FRET substrate hydrolysis. inhibition, % at 5.6 µM. 23% of 1,300 active. AID 1857, 2009. shares compounds with VIM-2 inhibitor;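 active means inhibition above the mean of all tested compounds plus 3 SD, cut at about 19% in these data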;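 further: 0% = VIM-2 plus DMSO and 100% = no enzyme wells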
TEM-1 counter = TEM-1 serine beta-lactamase inhibitors, counter-screen for VIM-2 inhibitor project, biochemical, epi-absorbance, HTS; Purified TEM-1, nitrocefin hydrolysis, epi-absorbance fluorescence; AID 1866, 2009; shares compounds with VIM-2 inhibitor; inhibition, % at 5.6 µM; 3% of 1,300 active;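 active means inhibition above that campaign's mean inhibition plus 3 SD, cut at about 0.46% in these data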;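 further: 0% = TEM-1 with DMSO and 100% = TEM-1 with 100 µM potassium clavulanate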
Target sequence (P62593 whole entry, looked up): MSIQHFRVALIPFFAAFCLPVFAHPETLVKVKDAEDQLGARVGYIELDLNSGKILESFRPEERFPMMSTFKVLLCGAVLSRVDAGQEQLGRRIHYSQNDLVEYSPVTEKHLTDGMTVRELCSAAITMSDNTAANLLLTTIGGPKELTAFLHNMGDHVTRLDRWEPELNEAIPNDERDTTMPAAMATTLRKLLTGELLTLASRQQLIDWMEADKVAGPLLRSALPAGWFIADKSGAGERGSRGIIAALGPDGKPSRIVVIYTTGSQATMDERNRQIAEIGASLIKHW
VIM-2 confirm 2 = VIM-2 metallo-beta-lactamase inhibitors, confirmation, biochemical, epi-absorbance, hits shared with IMP-1 screen; shares compounds with VIM-2 inhibitor; purified VIM-2, nitrocefin hydrolysis; inhibition, % at 5.6 µM; 96% of 1,300 active; AID 2187, 2009;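 active means inhibition of the VIM-2 beta-lactamase enzyme above about 11% from the earlier first-round screen, limit read from the data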;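 further: 0% = VIM-2 with DMSO and 100% = buffer wells without enzyme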
An asterisk follows results filed as active; / = no result given. This is a sample that favours compounds with a hit; in the whole collection about 2.1% have one here.

SMILES	PKA-R1A act	bovine MsrA act	VIM-2 inhibitor	IMP-1 inh-1	MsrA inh	PKA-R2B activ	IMP-1 inh-2	VIM-2 FRET ctr	TEM-1 counter	VIM-2 confirm 2
Cc1cc(C)c2nc(C)cc(N/N=C/c3ccc(O)cc3)c2c1	-1.3	0.4	13.4*	-0.8	-0.2	3.9	-3.0	-2.8	-6.2	19.3*
COc1cc(OC)c2nc(C)c3c(c2c1)N(c1ccc(O)cc1)CC3	1.9	-3.2	56.5*	-1.4	2.5	1.6	-4.2	-30.9	-5.8	68.9*
Cc1ccc(C(=O)Nc2nc3ccc(S(C)(=O)=O)cc3s2)cc1C	-4.2	-5.3	-1.9	-2.8	-0.3	-10.4	/	/	/	/
CCOC(=O)c1cnc2c(CC)cccc2c1NCCN1CCOCC1	-5.1	0.6	14.1*	-1.9	0.6	-6.1	-3.1	1.0	-6.3	23.6*
O=C(CN1CCOCC1)n1c2c(c3ccccc31)CCCC2	6.8	-1.5	12.9*	-1.2	1.0	-5.3	-3.7	6.1	-7.2	5.4
CCCCNC(=O)c1cc2c(=O)n3cccc(C)c3nc2s1	-14.0	-6.5	21.0*	-3.8	0.3	6.4	-3.1	-11.2	-4.9	24.9*
Cc1sc2nc(CSc3ccccc3)nc(NCCN(C)C)c2c1C	-1.5	-9.2	-1.0	-3.9	0.0	4.1	/	/	/	/
CCOC(=O)c1cc(-c2ccccc2C)n(CC2CC(c3cccc([N+](=O)[O-])c3)=NO2)n1 (stereo unspecified)	-1.5	-0.5	/	/	0.3	-2.3	/	/	/	/
CC(C)CN(C(=O)C1CCC1)c1c(N)n(Cc2ccccc2)c(=O)[nH]c1=O	1.1	-11.6	/	/	1.1	-1.3	/	/	/	/
COc1ccc2c(CC(=O)OCC(=O)c3ccccc3OC)coc2c1	-12.0	-5.6	-2.9	-1.7	0.7	1.2	/	/	/	/
CCN(CC)CCNc1ncnc2c1sc1nc(N3CCOCC3)c3c(c12)CCCC3	-2.6	-5.1	15.5*	-2.6	0.7	-7.5	-3.9	-0.1	-7.2	33.3*
COc1ccc([C@H]2CC(=O)C=C(c3ccc(Cl)c(C(F)(F)F)c3)C2)cc1OC	-11.5	-8.9	/	/	0.7	-22.8	/	/	/	/
CN(C)CCN(Cc1ccco1)C(=O)c1cc2c(Cl)nc3ccccc3c2s1	6.9	-3.2	12.7*	-0.9	0.1	6.3	-2.0	0.2	-4.0	36.4*
ClC(Cl)(Cl)c1nc2ccccc2n2nncc12	-1.3	-1.5	24.4*	-1.9	1.2	5.6	-2.5	-0.1	-5.9	37.7*
CSCc1cc(N(C)c2ccccc2)nc(-c2ccccn2)n1	1.4	0.4	64.0*	-3.2	-0.9	-8.7	-4.1	-56.0	-6.9	72.2*

Source: PubChem BioAssay
